Results taken from ChEMBL document CHEMBL2311333, “Synthesis and antimycobacterial evaluation of pyrazinamide derivatives with benzylamino substitution” (Bioorg Med Chem Lett, 2013).
pIC50: −log10 of the molar value.

Columns and labels:
Mycobacterium avium [1] = assay: Antimycobacterial activity against Mycobacterium avium CNCTC My 80/72 after 10 to 14 days by microdilution panel method; type: functional
Procedure, shortened: (§1)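 Whole-cell microdilution panel assay on strains from the Czech National Collection of Type Cultures (M. tuberculosis H37Rv My 331/88, M. avium ssp. avium Chester My 80/72, M. avium My 152/73). MIC (μg/mL) was read visually as the lowest concentration of compound that inhibited mycobacterial growth.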

[2] = test system: Mycobacterium tuberculosis; assay: Antimycobacterial activity against Mycobacterium tuberculosis H37Rv CNCTC My 331/88 after 10 to 14 days by microdilution panel method; type: functional; procedure, shortened: as §1
Mycobacterium avium [3] = assay: Antimycobacterial activity against Mycobacterium avium CNCTC My 152/73 after 10 to 14 days by microdilution panel method; type: functional; procedure, shortened: as §1
[4] = Lipophilicity, log K of the compound in methanol-water mixture by HPLC analysis; type: physicochemical
Mycobacterium kansasii = assay: Antimycobacterial activity against Mycobacterium kansasii CNCTC My 235/80 after 10 to 14 days by microdilution panel method; type: functional
Procedure, shortened: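 Microdilution panel method. Strain obtained from Czech National Collection of Type Cultures (CNCTC My 235/80). MIC in μg/mL read visually as the lowest compound concentration that inhibited mycobacterial growth.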

HepG2 = assay: Cytotoxicity against human HepG2 cells; type: cell-based
[5] = Selectivity index, ratio of IC50 for human HepG2 cells to MIC for Mycobacterium tuberculosis H37Rv CNCTC My 331/88; type: functional
Procedure, shortened: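 Cytotoxicity was measured as the decrease in viability of human liver Hep G2 cells, read colorimetrically by tetrazolium salt reduction over a dilution series. IC50 was taken from this readout, and SI was calculated as the Hep G2 IC50 divided by the M. tuberculosis H37Rv MIC from the microdilution panel assay.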

[6] = test system: Mycobacterium tuberculosis; assay: Ratio of pyrazinamide MIC to compound MIC for Mycobacterium tuberculosis H37Rv CNCTC My 331/88; type: functional

Compound | MIC (Mycobacterium avium [1]) | MIC [2] | MIC (Mycobacterium avium [3]) | log K [4] | MIC (Mycobacterium kansasii) | pIC50 (HepG2) | Selectivity Index [5] | Ratio [6]
N#Cc1cnc(C#N)c(NCc2cccc(C(F)(F)F)c2)n1 | > 100 µg/mL | > 100 µg/mL | > 100 µg/mL | 0.5615 | > 100 µg/mL | – | – | –
N#Cc1cnc(C#N)c(NCc2cccc([N+](=O)[O-])c2)n1 | > 100 µg/mL | > 100 µg/mL | > 100 µg/mL | 0.2049 | > 100 µg/mL | – | – | –
COc1ccc(CNc2nc(C#N)cnc2C#N)cc1 | > 100 µg/mL | 188 µM | > 100 µg/mL | 0.3259 | 99 µM | 4.02 | 0.5 | –
N#Cc1cnc(C#N)c(NCc2ccc(Cl)cc2)n1 | > 100 µg/mL | 93 µM | > 100 µg/mL | 0.5735 | 46 µM | 4.45 | 0.4 | –
N#Cc1cnc(C(N)=O)c(NCc2cccc([N+](=O)[O-])c2)n1 | > 100 µg/mL | 84 µM | > 100 µg/mL | 0.1331 | > 100 µg/mL | 3.34 | 5.4 | –
N#Cc1cnc(C(N)=O)c(NCc2ccc(N)cc2)n1 | > 100 µg/mL | 47 µM | > 100 µg/mL | -0.2005 | > 100 µg/mL | < 3.00 | >21.3 | –
N#Cc1cnc(C(N)=O)c(NCc2ccc(Cl)cc2)n1 | > 100 µg/mL | > 100 µg/mL | > 100 µg/mL | 0.5421 | > 100 µg/mL | – | – | –
N#Cc1cnc(C#N)c(NCc2ccc(Cl)c(Cl)c2)n1 | > 100 µg/mL | > 100 µg/mL | > 100 µg/mL | 0.783 | > 100 µg/mL | – | – | –
N#Cc1cnc(C#N)c(NCc2ccccc2)n1 | 106 µM | 53 µM | 53 µM | 0.335 | 106 µM | 4.22 | 1.1 | –
N#Cc1cnc(C#N)c(NCc2ccc(N)cc2)n1 | > 100 µg/mL | 100 µM | > 100 µg/mL | -0.1621 | > 100 µg/mL | 3.26 | 5.5 | –
Cc1ccc(CNc2nc(C#N)cnc2C(N)=O)cc1 | > 100 µg/mL | 47 µM | > 100 µg/mL | 0.5533 | > 100 µg/mL | 4.26 | 1.2 | –
N#Cc1cnc(C#N)c(NCc2cccc(Cl)c2)n1 | > 100 µg/mL | 46 µM | > 100 µg/mL | 0.5456 | 46 µM | 4.40 | 0.9 | –
N#Cc1cnc(C(N)=O)c(NCc2ccccc2)n1 | > 100 µg/mL | > 100 µg/mL | > 100 µg/mL | 0.326 | > 100 µg/mL | – | – | –
N#Cc1cnc(C(N)=O)c(NCc2cccc(C(F)(F)F)c2)n1 | > 100 µg/mL | 78 µM | > 100 µg/mL | 0.5104 | > 100 µg/mL | 4.56 | 0.4 | –
N#Cc1cnc(C(N)=O)c(NCc2ccc(Cl)c(Cl)c2)n1 | > 100 µg/mL | > 100 µg/mL | > 100 µg/mL | 0.7353 | > 100 µg/mL | – | – | –
NNC(=O)c1ccncc1 [ISONIAZID] | 46 µM | 11 µM | 23 µM | – | 91 µM | – | – | –
NC(=O)c1cnccn1 [PYRAZINAMIDE] | > 100 µg/mL | 51 µM | > 100 µg/mL | – | > 100 µg/mL | – | 775 | –
COc1ccc(CNc2nc(C#N)cnc2C(N)=O)cc1 | > 100 µg/mL | > 100 µg/mL | > 100 µg/mL | 0.3074 | > 100 µg/mL | – | – | –
N#Cc1cnc(C(N)=O)c(NCc2cccc(Cl)c2)n1 | > 100 µg/mL | > 100 µg/mL | > 100 µg/mL | 0.5141 | > 100 µg/mL | – | – | –
Cc1ccccc1CNc1nc(C#N)cnc1C#N | > 100 µg/mL | > 100 µg/mL | > 100 µg/mL | 0.5043 | > 100 µg/mL | – | – | –
Cc1ccc(CNc2nc(C#N)cnc2C#N)cc1 | > 100 µg/mL | 25 µM | > 100 µg/mL | 0.5598 | > 100 µg/mL | 4.15 | 2.8 | 2
